CendR NRP1 mod – NRP-1/CendR interaction modulation; FAM-RPARPAR peptide binding to NRP-1, fluorescence polarization; inhibition, % at 25 µM; actives 0.85% (n = 360,000); AID 602438;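 active means inhibition or corrected inhibition above about 18%, plus a signal ratio from 0.5 to 1.5, limit read from the data, passing the limit was not always enough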
Target sequence (O14786 whole entry, looked up): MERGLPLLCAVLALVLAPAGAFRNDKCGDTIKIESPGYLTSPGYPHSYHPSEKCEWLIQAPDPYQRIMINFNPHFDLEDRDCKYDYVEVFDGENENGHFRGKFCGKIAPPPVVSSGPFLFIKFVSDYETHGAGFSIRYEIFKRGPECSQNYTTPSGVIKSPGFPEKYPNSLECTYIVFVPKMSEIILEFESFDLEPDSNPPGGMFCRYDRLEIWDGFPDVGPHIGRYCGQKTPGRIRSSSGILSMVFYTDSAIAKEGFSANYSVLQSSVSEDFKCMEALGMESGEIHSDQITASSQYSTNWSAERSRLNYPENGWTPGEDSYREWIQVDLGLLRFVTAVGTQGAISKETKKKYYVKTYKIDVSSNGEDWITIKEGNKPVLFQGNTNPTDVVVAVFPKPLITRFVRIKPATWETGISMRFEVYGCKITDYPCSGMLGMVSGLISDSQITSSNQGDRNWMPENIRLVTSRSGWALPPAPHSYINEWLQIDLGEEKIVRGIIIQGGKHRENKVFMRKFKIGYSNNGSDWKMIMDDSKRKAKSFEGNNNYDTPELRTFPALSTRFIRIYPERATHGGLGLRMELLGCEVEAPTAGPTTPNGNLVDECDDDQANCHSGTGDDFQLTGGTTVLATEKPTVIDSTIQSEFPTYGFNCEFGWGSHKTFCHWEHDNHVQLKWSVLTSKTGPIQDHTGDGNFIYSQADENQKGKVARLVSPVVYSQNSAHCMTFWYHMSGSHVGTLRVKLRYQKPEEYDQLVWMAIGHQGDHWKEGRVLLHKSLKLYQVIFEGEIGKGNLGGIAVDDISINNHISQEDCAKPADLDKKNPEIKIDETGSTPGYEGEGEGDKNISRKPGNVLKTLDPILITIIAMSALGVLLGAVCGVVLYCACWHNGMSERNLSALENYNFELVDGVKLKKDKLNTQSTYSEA
DDE Tn6 FP inh – disrupts Tn6 cyclic peptide binding to fibrin D-Dimer-E complex; P02675; Fibrin DD(E) TRITC-Tn6 fluorescence polarization displacement; inhibition, % at 8.3 µM; actives 0.21% (n = 370,000);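 active means inhibition above a per-campaign cutoff: mean of compounds within control limits plus 3 SD, cut at about 15% in these data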
KLK7 zymogen act – activates the human kallikrein-7 zymogen; activation, % at 7 µM; AID 652039; P49862; purified proKLK7, EDANS-DABCYL substrate fluorescence; 100% is mature enzyme control, 0% vehicle; actives 0.9% (n = 370,000);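 active means activation above the mean of all tested compounds plus 3 SD, computed per campaign excluding outliers beyond control limits, cut at about 13% in these data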
CRFBP-R2 agonist – agonists of human CRF-binding protein/CRF-R2 receptor complex | actives 0.46% (n = 350,000) | HEK293 CRF-R2/CRF-BP, calcium dye fluorescence (FLIPR); percent of saturating CRF peptide response | activation, % at 13.2 µM;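 active means activation of at least 50%, plus an integration ratio under a set limit after plate pattern correction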
CRFR2-BP antag – blocks CRF-induced signaling of the CRF-BP/CRF-R2 complex. HEK293 CRF-R2/CRF-BP, CRF-induced calcium fluorescence. inhibition, % at 11.8 µM. actives 0.59% (n = 350,000);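 active means inhibition of the ligand-induced calcium signal above about 50% at the single tested concentration, limit read from the data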
Tn7 DDE FP – disrupts Tn7 cyclic peptide binding to fibrin D-Dimer-E complex. P02675. FP displacement of FITC-Tn7 peptide from fibrin DD(E); 0% = median of compound wells per plate. inhibition, % at 8.3 µM. actives 0.13% (n = 370,000);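 active means inhibition above the mean of compounds falling within the control limits plus 3 SD of them, cut at about 14% in these data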
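Also added: labelled Tn7 tracer, 0.1 µM; Assay system: human fibrin DD(E) protein; Amount: 2 µM fibrin DD(E); Schedule: 10 min compound pre-incubation, 3 h probe incubation at room temperature; Repeats: one replicate per compound; Read-out basis: percent inhibition; Measured by: fluorescence polarization of the labelled Tn7 tracer.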
Numbers stand for hits; - = inactive; . = no result shown. Sampled rows, rich in hits. Any-hit rate of the full collection: about 2.9%.

SMILES | CendR NRP1 mod | DDE Tn6 FP inh | KLK7 zymogen act | CRFBP-R2 agonist | CRFR2-BP antag | Tn7 DDE FP
Cc1ccc(CN2CCCCC(NC(=O)c3ccc(COc4ccccc4)cc3)C2=O)cc1 (stereo not drawn) | . | - | - | . | . | -
CCOc1ccc(S(=O)(=O)Nc2nc3ccccc3nc2Nc2ccc(N3CCOCC3)cc2)cc1 | - | - | - | 77 | - | -
COC(=O)[C@]12CCCCC=C1N(Cc1ccc(OC)cc1)C(=O)[C@@H]2CC(=O)NCCCCc1ccccc1 | . | - | - | . | . | -
COC(=O)[C@H](CC(C)C)N(CCCc1cn(Cc2ccccc2)nn1)S(=O)(=O)c1ccccc1Br | . | - | - | . | . | -
Cc1[nH]n(-c2ccccc2)c(=O)c1/C=N/N1C(=O)c2cccc3cccc(c23)C1=O | - | - | - | 61.9 | - | -
c1ccc(C(c2nnnn2Cc2ccco2)N2CCN(c3nc4ccccc4s3)CC2)cc1 (stereo not drawn) | 46 | - | - | - | - | -
CCCCc1ccc(N/C(N)=N/c2nc(C)cc(C)n2)cc1 | - | - | - | 102 | - | -
CC(C)Oc1cc(NC(=O)CS(=O)CC(=O)Nc2cccc(C(F)(F)F)c2)c(Cl)cc1Cl (stereo not drawn) | - | - | - | - | - | -
C#CCNC(=O)C[C@H]1C[C@@]2(C(=O)OC)C(=C[C@H](C(C)C)O[C@@H]2C2CC2)N(CCCCCCCC)C1=O | . | - | - | . | . | -
CC1CCCN(Cc2c(O)ccc3c(=O)c(-c4ccc(Cl)cc4)coc23)C1 (stereo not drawn) | - | - | - | - | - | -
CC(/C=C1\SC(=S)N(NS(=O)(=O)c2ccccc2)C1=O)=C\c1ccccc1 | - | - | - | - | 92.7 | -
Cc1nn(C)c(C)c1CN(C)C(=O)c1cc2nc(-c3ccco3)cc(C(F)(F)F)n2n1 | - | - | - | - | - | -
COC(=O)[C@]12C[C@H](CC(=O)N3CCC(c4ccccc4)CC3)C(=O)N(Cc3cccc4ccccc34)C1=C[C@H](C(C)C)O[C@@H]2C1CC1 | . | - | - | . | . | -
COc1ccc2oc(=O)c(C(=O)N3CCN(c4ccccc4)CC3)cc2c1 | - | - | - | - | - | -
COc1ccc(-n2c(COc3ccccc3)nnc2SCC(=O)Nc2ccc(OCc3ccccc3)cc2)cc1 | . | - | - | . | . | -
COC(CNC(=O)[C@H](Cc1c[nH]c2ccccc12)NC1(C(=O)NC2CCCCC2)CCCCC1)OC | . | - | . | . | . | -
CN(Cc1ccccc1)C(=O)c1cccc(NC(=O)Cc2ccc(NC(=O)C3CCCN(C(=O)CCc4ccccc4)C3)cc2)c1 (stereo not drawn) | - | - | - | - | 57 | -
Cc1nc(Nc2ccc(S(N)(=O)=O)cc2)oc1C | 26 | - | - | - | - | -
Cc1cnc(NC(=O)CSc2ncc(-c3ccccc3)n2Cc2ccco2)s1 | - | - | - | 60 | - | -
CCC(=O)Nc1nc(C)c(Oc2ccccc2)c(=O)[nH]1 | 23.9 | - | - | - | - | -
COC(=O)[C@]12C[C@H](CC(=O)NCCCN3CCCC3=O)C(=O)N(Cc3cccc4ccccc34)C1=C[C@H](C(C)(C)C)O[C@@H]2C | . | - | - | . | . | -
CCCCN(CCCC)Cc1cc(=O)oc2cc(C)c(Cl)cc12 | - | - | - | . | . | -
COc1ccc(C(C(=O)NC2CCCC2)N(C(=O)c2snc(C(N)=O)c2N)c2ccccc2OC)cc1OC (stereo not drawn) | 32 | - | - | - | - | -
COC(=O)CSc1[nH]c2ccc(Br)cc2c1[N+](=O)[O-] | - | - | - | - | - | -
Cc1cn([C@H]2C[C@H](O)[C@@H](CCC(=O)NCCc3ccc4ccccc4c3)O2)c(=O)[nH]c1=O | 22.0 | - | - | . | . | -
SMILES | CendR NRP1 mod | DDE Tn6 FP inh | KLK7 zymogen act | CRFBP-R2 agonist | CRFR2-BP antag | Tn7 DDE FP
COc1ccc(N2CC(C(=O)O)CC2=O)cc1 (stereo not drawn) | - | - | - | - | - | -
Cc1ccc(CNC(=O)c2cnc(-c3ccccn3)nc2C(F)(F)F)cc1 | - | - | - | - | - | -
COC(=O)C1CN(Cc2ccc(F)cc2)CCS(=O)(=O)N1Cc1cn(Cc2ccc(Cl)cc2)nn1 (stereo not drawn) | . | - | - | . | . | -
O=C(c1cccc(F)c1F)N1CCCC(c2nc(-c3cccs3)no2)C1 (stereo not drawn) | . | - | - | . | . | -
Cc1cccn2c(=O)c3cc(C(=O)NCCc4ccccc4)c(=N)n(CC4CCCO4)c3nc12 (stereo not drawn) | - | - | - | - | - | -
COCCCNC(=O)[C@@H](Cc1ccccc1)NC(=O)[C@H]1O[C@@H](n2ccc(=O)[nH]c2=O)[C@H](O)[C@@H]1O | . | - | - | . | . | -
COc1ccc([C@H]2/C=C\CN(C(=O)C3CC3)[C@@H](C)C(=O)N2Cc2ccc(F)cc2)cc1 | 33 | - | - | - | - | -
S=C(Nc1ccc2nsnc2c1)N1CCCCC1 | - | - | - | - | - | -
COC(=O)C1=CC(=O)C=C(OC)[C@@]12Oc1cc(C)cc(OC)c1C2=O | . | - | - | . | . | -
CC1C/C(=C/c2cccn2C)C(=O)/C(=C/c2cccn2C)C1 (stereo not drawn) | - | - | - | 128 | - | -
Cc1ccc(S(=O)(=O)n2nnc3ccccc32)c(C)c1C | - | - | - | - | 93 | -
O=c1c([N+](=O)[O-])cn(Cc2ccccc2)c(=O)n1Cc1ccccc1 | - | - | - | 56 | - | -
Cc1ccc(NC(=S)NNC(=O)CSc2nc3sc4c(c3c(=O)n2-c2ccccc2)CCCC4)cc1 | . | - | - | . | . | -
Cc1ccc(Cl)cc1N(CC(=O)N1CCOCC1)S(C)(=O)=O | - | - | - | - | 73.7 | -
CC(C)N1CCc2c(sc(NC(=O)c3ccc(C(=O)c4ccccc4)cc3)c2C(N)=O)C1 | - | - | - | - | - | -
O=C(Nc1ccc(-n2cnnn2)cc1)c1cn2ccccc2n1 | - | . | . | 104 | - | .
O=CN/N=C/c1c(O)ccc2ccccc12 | - | - | - | 88 | - | -
Cc1ccc(C(=O)O)cc1NC(=O)Nc1cccc2ccccc12 | 22.5 | - | - | - | - | -
CCc1ccc(-c2cc3c(=O)n(CC(=O)NCCCN4CCC(Cc5ccccc5)CC4)nc(C)n3n2)cc1 | - | - | - | - | 100.8 | -
COc1ccc(C2=NN(Cc3ccccc3)C3C(=O)NC(=O)C23)cc1 (stereo not drawn) | - | - | - | - | - | -
CC1CCN(C(=O)c2[nH]cnc2C(=O)N[C@H](C)c2ccccc2)CC1 | - | - | - | - | - | -
CCCCN1CCN(C(=O)c2ccc(CNC(=O)c3cccc(Br)c3)cc2)CC1 | . | - | - | . | . | -
Cc1cc(C(F)(F)F)c(C#N)c(SCC(=O)Nc2nc3ccccc3s2)n1 | - | - | - | 80 | - | -

Screening data (PubChem)
